The source made the active and inactive calls. Unless noted, the rule behind the calls is not given here.
Legend:
[1] = target: T1, Histone acetyltransferase RTT109 (Saccharomyces cerevisiae (strain ATCC 204508 / S288c) (Baker's yeast), UniProt Q07794); assay: Inhibition of Vps75-stimulated recombinant Saccharomyces cerevisiae histone acetyltransferase Rtt109 using Asf1-dH3-H4 as substrate assessed as coenzyme A production after 45 mins by CPM based HTS assay
T1 sequence (Q07794 whole entry): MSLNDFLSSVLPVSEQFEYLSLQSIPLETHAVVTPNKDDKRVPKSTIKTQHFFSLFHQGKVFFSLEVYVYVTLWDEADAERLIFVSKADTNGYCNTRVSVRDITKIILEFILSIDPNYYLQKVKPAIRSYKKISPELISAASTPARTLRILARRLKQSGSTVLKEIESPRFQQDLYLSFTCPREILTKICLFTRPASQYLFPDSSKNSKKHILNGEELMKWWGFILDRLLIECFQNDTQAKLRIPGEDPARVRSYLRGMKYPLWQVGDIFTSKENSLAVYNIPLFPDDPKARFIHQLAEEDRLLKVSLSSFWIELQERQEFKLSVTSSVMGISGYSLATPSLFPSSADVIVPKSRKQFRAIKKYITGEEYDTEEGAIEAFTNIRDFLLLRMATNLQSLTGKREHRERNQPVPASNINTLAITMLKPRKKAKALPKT
Summary of the method: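 Recombinant Rtt109–Vps75 at 50 nM, with Asf1–dH3–H4 as substrate and acetyl-CoA as acetyl donor. Buffer contained freshly prepared 0.01% Triton X-100. The CoA product was detected by fluorescence of its CPM adduct. Plates had Z′ ≥0.5. IC50 came from a four-parameter variable-slope fit.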

[2] = target: T2, Histone acetyltransferase RTT109 (Saccharomyces cerevisiae (strain ATCC 204508 / S288c) (Baker's yeast)) (UniProt Q07794); assay: Inhibition of Vps75-stimulated recombinant Saccharomyces cerevisiae histone acetyltransferase Rtt109 assessed as H3K56 acetylated product at […] after 45 mins by Slot bolt inhibiton assay
T2 sequence (whole entry): T1 sequence (Q07794 whole entry)

[3] = target: T2, Histone acetyltransferase RTT109 (Saccharomyces cerevisiae (strain ATCC 204508 / S288c) (Baker's yeast)); assay: Inhibition of Vps75-stimulated recombinant Saccharomyces cerevisiae histone acetyltransferase Rtt109 assessed as H3K27 acetylated product at […] after 45 mins by Slot bolt inhibiton assay
[4] = Fluorescence quenching assessed as fluorescence signal reduction at 10 uM after 10 mins; format: physicochemical
Summary of the method: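 CPM (20 μM final) and CoA (5 μM final) reacted to completion in assay buffer (stable plateau, usually ~5 min); adduct solution added to wells preplated with compound; shaken 5 min, equilibrated 5 min at room temperature; fluorescence intensity read as percent signal reduction versus DMSO controls. Flagged as quencher at >20% signal reduction at 10 μM final compound.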

[5] = Fluorescence quenching in HTS buffer assessed as fluorescence signal reduction at 10 uM after 10 mins; format: physicochemical
[6] = Fluorescence quenching in HTS buffer with […] CoA assessed as fluorescence signal reduction at 10 uM after 10 mins; format: physicochemical
[7] = target: T1, Histone acetyltransferase RTT109; assay: Inhibition of Vps75-stimulated recombinant Saccharomyces cerevisiae histone acetyltransferase Rtt109 using [3H]-acetyl-CoA assessed as acetate incorporation after 30 mins by liquid scintillation counting; details: read-out: IC50
[8] = target: T3, Histone acetyltransferase p300 (Homo sapiens, UniProt Q09472); assay: Inhibition of recombinant histone acetyltransferase p300 (unknown origin) using dH3-H4 tetramer and [3H]-acetyl-CoA assessed as acetate incorporation […] by liquid scintillation counting; details: read-out: IC50
[9] = target: Histone acetyltransferase GCN5 (Saccharomyces cerevisiae S288c, UniProt Q03330); assay: Inhibition of yeast histone acetyltransferase Gcn5-Ada2-Ada3 complex using tetramer and [3H]-acetyl-CoA assessed as acetate incorporation after 30 mins by liquid scintillation counting; details: read-out: IC50
[10] = target: T2, Histone acetyltransferase RTT109 (Saccharomyces cerevisiae (strain ATCC 204508 / S288c) (Baker's yeast)); assay: Inhibition of Vps75-stimulated recombinant Saccharomyces cerevisiae histone acetyltransferase Rtt109 using [3H]-acetyl-CoA assessed as acetate incorporation […] by liquid scintillation counting in presence of 1 mM DTT
[11] = target: Histone acetyltransferase GCN5 (Saccharomyces cerevisiae S288c) (UniProt Q03330); assay: Inhibition of yeast histone acetyltransferase Gcn5-Ada2-Ada3 complex using tetramer and [3H]-acetyl-CoA assessed as acetate incorporation […] by liquid scintillation counting in presence of 1 mM DTT
[12] = Fluorescence quenching in HTS buffer with 20 uM 7-diethylamino-3-(4'-maleimidyl-phenyl)-4-methylcoumarin assessed as fluorescence signal reduction at 10 uM after 10 mins; format: physicochemical
[13] = target: T3, Histone acetyltransferase p300; assay: Inhibition of recombinant histone acetyltransferase p300 (unknown origin) using dH3-H4 tetramer and [3H]-acetyl-CoA assessed as acetate incorporation after 5 mins by liquid scintillation counting in presence of 1 mM DTT
[14] = Chemical stability of the compound in HTS buffer assessed as GSH adduct formation measured as retention time after 5 mins by UPLC-MS analysis; format: physicochemical
Summary of the method: (§1)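 Compound (typically 0.5 mM final) incubated in HTS buffer (pH 8.0) for 5, 15 or 30 min, then reduced glutathione added (2 equiv per 1 equiv compound); aliquots analysed by UPLC–MS (BEH C18 column, ELS and 254 nm traces) 5 min after GSH addition, and the same sample re-analysed 15 min later. HTS-like conditions but 5% DMSO, no detergent.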

[15] = Chemical stability of the compound in HTS buffer assessed as GSH adduct formation measured as retention time after 15 mins by UPLC-MS analysis; format: physicochemical; details: 0.25 h; summary of the method: as §1
[16] = target: T4, Lupus La protein (Homo sapiens) (UniProt P05455); assay: Induction of thiol reactivity with La protein (unknown origin) using […] assessed as protein reactivity by ALARM NMR
T4 sequence (whole entry): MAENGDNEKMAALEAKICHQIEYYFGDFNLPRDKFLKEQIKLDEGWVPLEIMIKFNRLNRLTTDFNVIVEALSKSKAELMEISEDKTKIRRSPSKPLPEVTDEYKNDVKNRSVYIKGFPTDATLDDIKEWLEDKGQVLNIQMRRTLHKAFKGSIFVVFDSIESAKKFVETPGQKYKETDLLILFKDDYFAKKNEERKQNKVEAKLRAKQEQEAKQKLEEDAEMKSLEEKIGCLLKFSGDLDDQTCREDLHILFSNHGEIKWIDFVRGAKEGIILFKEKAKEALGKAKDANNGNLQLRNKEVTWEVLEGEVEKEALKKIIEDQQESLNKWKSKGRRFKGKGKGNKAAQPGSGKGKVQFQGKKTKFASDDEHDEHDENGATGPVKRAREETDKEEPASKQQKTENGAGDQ
Summary of the method: (§2)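 ALARM NMR with recombinant La antigen expressed in E. coli Rosetta, 15N-labelled and 13C-labelled at Leu/Ile δ-methyl and Val γ-methyl groups; protein pre-reduced with 20 mM DTT then dialysed DTT-free under N2.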

[17] = target: T4, Lupus La protein (Homo sapiens); assay: Induction of thiol reactivity with La protein (unknown origin) using […] assessed as protein reactivity by ALARM NMR in presence of 20 mM DTT; summary of the method: as §2
[18] = Chemical stability of the compound in HTS buffer assessed as GSH adduct formation by UPLC-MS analysis; format: physicochemical; summary of the method: as §1

Histone acetyltransferase GCN5 (Saccharomyces cerevisiae S288c), sequence (Q03330 whole entry): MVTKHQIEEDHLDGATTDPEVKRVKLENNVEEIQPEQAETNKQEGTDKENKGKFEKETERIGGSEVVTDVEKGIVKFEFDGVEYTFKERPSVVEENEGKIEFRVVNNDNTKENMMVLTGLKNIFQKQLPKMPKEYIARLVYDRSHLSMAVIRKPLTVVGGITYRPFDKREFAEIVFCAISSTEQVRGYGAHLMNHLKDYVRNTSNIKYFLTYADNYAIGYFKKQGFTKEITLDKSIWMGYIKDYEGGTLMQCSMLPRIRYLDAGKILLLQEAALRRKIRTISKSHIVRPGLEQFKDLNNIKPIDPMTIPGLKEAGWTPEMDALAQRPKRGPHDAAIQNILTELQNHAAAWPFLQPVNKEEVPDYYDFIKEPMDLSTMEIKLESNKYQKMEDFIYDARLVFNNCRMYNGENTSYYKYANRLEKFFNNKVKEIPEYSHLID
Histone acetyltransferase GCN5, sequence (Q03330 whole entry): as above
T3 sequence (Q09472 whole entry): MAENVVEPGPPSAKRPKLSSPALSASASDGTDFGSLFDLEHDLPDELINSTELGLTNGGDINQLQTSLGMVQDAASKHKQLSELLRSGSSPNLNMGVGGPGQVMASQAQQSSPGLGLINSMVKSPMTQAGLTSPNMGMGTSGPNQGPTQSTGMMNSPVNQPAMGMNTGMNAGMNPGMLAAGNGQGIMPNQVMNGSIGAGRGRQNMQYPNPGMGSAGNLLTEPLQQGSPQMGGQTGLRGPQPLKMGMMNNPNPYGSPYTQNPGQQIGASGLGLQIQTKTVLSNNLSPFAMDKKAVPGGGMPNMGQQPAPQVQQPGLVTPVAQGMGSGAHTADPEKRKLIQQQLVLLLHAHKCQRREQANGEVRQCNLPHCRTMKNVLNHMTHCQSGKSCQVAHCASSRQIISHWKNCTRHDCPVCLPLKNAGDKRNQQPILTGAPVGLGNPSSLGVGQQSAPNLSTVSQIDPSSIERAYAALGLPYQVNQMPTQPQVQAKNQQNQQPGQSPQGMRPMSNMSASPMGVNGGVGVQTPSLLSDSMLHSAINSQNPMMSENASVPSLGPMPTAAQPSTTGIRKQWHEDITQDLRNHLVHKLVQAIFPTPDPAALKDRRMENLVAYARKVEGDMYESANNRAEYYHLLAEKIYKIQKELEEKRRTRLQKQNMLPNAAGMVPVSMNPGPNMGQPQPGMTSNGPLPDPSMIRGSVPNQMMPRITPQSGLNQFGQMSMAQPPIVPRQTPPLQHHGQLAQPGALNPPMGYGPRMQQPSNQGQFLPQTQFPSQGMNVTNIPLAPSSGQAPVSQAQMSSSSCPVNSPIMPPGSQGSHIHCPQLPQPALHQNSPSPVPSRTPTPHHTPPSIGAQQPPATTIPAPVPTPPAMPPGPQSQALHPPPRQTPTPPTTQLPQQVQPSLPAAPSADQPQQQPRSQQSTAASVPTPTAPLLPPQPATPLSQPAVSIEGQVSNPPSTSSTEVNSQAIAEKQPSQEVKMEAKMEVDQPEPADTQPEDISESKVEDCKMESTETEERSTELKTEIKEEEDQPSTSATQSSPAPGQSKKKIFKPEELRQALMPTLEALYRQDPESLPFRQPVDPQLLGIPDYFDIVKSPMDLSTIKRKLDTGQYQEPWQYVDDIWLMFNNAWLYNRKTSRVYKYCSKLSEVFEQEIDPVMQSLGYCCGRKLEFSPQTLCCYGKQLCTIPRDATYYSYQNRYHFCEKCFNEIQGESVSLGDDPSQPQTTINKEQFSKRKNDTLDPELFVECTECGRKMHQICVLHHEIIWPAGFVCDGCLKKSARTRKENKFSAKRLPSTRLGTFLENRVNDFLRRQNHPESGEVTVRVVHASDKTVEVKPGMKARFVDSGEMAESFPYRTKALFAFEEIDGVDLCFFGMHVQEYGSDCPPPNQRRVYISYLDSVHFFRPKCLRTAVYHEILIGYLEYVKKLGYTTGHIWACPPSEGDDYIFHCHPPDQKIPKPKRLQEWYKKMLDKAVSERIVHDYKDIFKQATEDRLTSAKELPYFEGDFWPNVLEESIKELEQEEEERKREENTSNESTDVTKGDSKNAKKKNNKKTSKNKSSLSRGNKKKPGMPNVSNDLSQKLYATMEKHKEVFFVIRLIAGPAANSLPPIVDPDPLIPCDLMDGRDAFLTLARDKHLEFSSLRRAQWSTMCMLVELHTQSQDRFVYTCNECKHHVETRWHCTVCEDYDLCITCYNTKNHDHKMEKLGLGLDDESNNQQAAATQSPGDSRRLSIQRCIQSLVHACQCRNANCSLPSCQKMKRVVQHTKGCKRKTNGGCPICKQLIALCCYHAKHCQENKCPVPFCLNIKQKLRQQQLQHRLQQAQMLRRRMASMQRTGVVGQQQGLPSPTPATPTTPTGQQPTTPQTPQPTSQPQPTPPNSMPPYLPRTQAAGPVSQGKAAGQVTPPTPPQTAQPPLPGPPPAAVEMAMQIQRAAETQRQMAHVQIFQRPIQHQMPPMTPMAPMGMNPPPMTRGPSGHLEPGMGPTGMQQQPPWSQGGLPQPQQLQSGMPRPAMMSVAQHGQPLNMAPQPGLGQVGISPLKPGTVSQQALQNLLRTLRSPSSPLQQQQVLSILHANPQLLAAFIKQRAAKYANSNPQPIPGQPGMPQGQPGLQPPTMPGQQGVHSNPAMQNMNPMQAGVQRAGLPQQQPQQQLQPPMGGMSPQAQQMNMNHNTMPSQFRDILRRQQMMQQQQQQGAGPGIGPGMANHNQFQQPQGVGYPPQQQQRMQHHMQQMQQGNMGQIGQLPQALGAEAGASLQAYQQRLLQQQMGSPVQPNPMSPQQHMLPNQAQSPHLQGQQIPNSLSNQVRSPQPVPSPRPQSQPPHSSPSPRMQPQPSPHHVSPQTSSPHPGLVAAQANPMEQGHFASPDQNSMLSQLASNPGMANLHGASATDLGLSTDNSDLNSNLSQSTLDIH

| SMILES | IC50 ([1]; read-out: IC50) | Activity [2] | Activity [3] | Activity [4] | Activity [5] | Activity [6] | IC50 [7] | IC50 [8] | IC50 [9] | Activity [10] | Activity [11] | Activity [12] | Activity [13] | IC50 [1] | Retention_time [14] | Retention_time [15] | Activity [16] | Activity [17] | Stability [18] |
| --- | --- | --- | --- | --- | --- | --- | --- | --- | --- | --- | --- | --- | --- | --- | --- | --- | --- | --- | --- |
| O=[N+]([O-])c1c(Sc2nnnn2-c2ccccc2)cc(Cl)c2nonc12 | 2300 nM | Active | Active | Not Active | Not Active | Not Active | 770 nM | 1100 nM | 1600 nM | Active | Active | Not Active | Active |  |  |  |  |  |  |
| O=C(O)CSc1cc(NS(=O)(=O)c2ccc(C(=O)O)cc2)c2ccccc2c1O |  |  |  | Not Active | Not Active | Not Active | 150 nM | 660 nM | 1300 nM |  | Active | Active | Active | Not Active | 3.27 min | 3.28 min |  |  |  |
| O=S(=O)(Nc1cc(Sc2ncn[nH]2)c(O)c2ccccc12)c1ccc2ccccc2c1 |  | Active | Active |  |  |  |  |  |  | Active | Active |  | Active |  |  |  | Active | inactive |  |
| O=S(=O)(Nc1cc(Sc2nnnn2-c2ccccc2)c(O)c2ccccc12)c1ccccc1 |  | Active | Active | Not Active | Not Active | Not Active |  | 3100 nM |  | Active | Active | Not Active | Active |  | 3.4 min | 3.28 min |  |  |  |
| O=S(=O)(Nc1cc(Sc2nc[nH]n2)c(O)c2ccccc12)c1ccc2ccccc2c1 |  |  |  | Not Active | Not Active | Not Active |  | 510 nM | 2500 nM |  |  | Not Active |  |  | 3.69 min | 3.28 min |  |  |  |
| Cc1ccc(N2C(=O)CC(Sc3nncn3-c3ccccc3)C2=O)cc1 (stereo not drawn) | 11000 nM | Active | Active | Not Active | Not Active | Not Active | 8600 nM | 9800 nM | 27000 nM | Active | Active | Not Active | Active |  |  |  |  |  |  |
| O=C(O)CCSc1cc(NS(=O)(=O)c2ccc(Br)cc2)c2ccccc2c1O |  |  |  | Not Active | Not Active | Not Active | 520 nM | 1000 nM | 650 nM |  | Active | Active | Active | Not Active | 3.67 min | 3.28 min | Active | inactive |  |
| CNc1nc(-c2ccccc2)[n+](-c2ccccc2)s1.[Cl-] |  | Active | Active | Not Active | Not Active | Not Active |  | 1900 nM | 7500 nM | Active | Active | Not Active | Active |  |  |  | Active | inactive | Unstable |
| O=S(=O)(Nc1cc(Cl)c(O)c2ccccc12)c1ccc(Br)cc1 | 2500 nM | Active | Active | Not Active | Not Active | Not Active | 1600 nM | 1800 nM | 1200 nM | Active | Active | Not Active | Active |  | 3.65 min | 3.28 min |  |  |  |
